Active and inactive are the calls of the source. The rule behind the calls is not given here.
Biological target: not listed separately
Assay: Inhibition of diphenolase activity of banana tyrosinase using catechol as substrate by spectrophotometry
Set-up: species or system Musa acuminata
In short: (§1)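 Tyrosinase (PPO) extracted from banana, then purified on a Sepharose 4B-L-tyrosine-p-aminobenzoic acid affinity column; all purification steps at 25 °C. Activity measured with catechol as substrate by following the absorbance increase at 420 nm. Residual activity was followed over a range of inhibitor concentrations, and progress curves were compared with uninhibited enzyme activity.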

With `O=C(Nc1ccccc1)Nc1ccc(/C=C/C(=O)c2ccccc2)cc1` as the molecule, how does the IC50 read?
Its IC50 is 172 nM.

Which IC50 does the source give for `O=C(Nc1ccc(F)cc1)Nc1ccc(/C=C/C(=O)c2ccc(Cl)cc2)cc1` here?
Its IC50 is 133 nM.

For `O=C(Nc1ccc(F)cc1)Nc1ccc(/C=C/C(=O)c2ccccc2)cc1`, which IC50 is on record?
The IC50 was 177 nM.

Which IC50 does the source give for `COc1ccc(C(=O)/C=C/c2ccc(NC(=O)Nc3ccc(C)cc3)cc2)cc1` here?
Its IC50 is 289 nM.

For `Cc1ccc(NC(=O)Nc2ccc(/C=C/C(=O)c3ccccc3)cc2)cc1`, which IC50 is on record?
The IC50 was 241 nM.

With `COc1cccc(NC(=O)Nc2ccc(/C=C/C(=O)c3ccc(Cl)cc3)cc2)c1` as the molecule, how does the IC50 read?
The IC50 was 152 nM.

With `Cc1ccc(NC(=O)Nc2ccc(/C=C/C(=O)c3ccc(Cl)cc3)cc2)cc1` as the molecule, how does the IC50 read?
Its IC50 is 238 nM.

With `Cc1ccc(NC(=O)Nc2ccc(/C=C/C(=O)c3ccc(C)cc3)cc2)cc1` as the molecule, how does the IC50 read?
Its IC50 is 134 nM.

With `Cc1ccc(C(=O)/C=C/c2ccc(NC(=O)Nc3ccc(F)cc3)cc2)cc1` as the molecule, how does the IC50 read?
The IC50 was 217 nM.

Which IC50 does the source give for `COc1cccc(NC(=O)Nc2ccc(/C=C/C(=O)c3ccccc3)cc2)c1` here?
The IC50 was 244 nM.

Tested on: Musa acuminata
Assay: Inhibition of diphenolase activity of banana tyrosinase using catechol as substrate at 50 uM by spectrophotometry
In short: as §1

With `O=C(/C=C/c1ccc(Cl)cc1)c1ccc(NC(=S)Nc2ccccc2)cc1` as the molecule, how does the inhibition read?
Its inhibition is “inactive”.

With `O=C(Nc1ccccc1)Nc1ccc(C(=O)/C=C/c2ccc(Cl)cc2)cc1` as the molecule, how does the inhibition read?
The inhibition was “inactive”.

For `O=C(Nc1ccccc1)Nc1ccc(C(=O)/C=C/c2ccc(Br)cc2)cc1`, which inhibition is on record?
Its inhibition is “inactive”.

With `Cc1ccc(NC(=O)Nc2ccc(C(=O)/C=C/c3ccc(Br)cc3)cc2)cc1` as the molecule, how does the inhibition read?
The inhibition was “inactive”.

For `COc1ccc(/C=C/C(=O)c2ccc(NC(=S)Nc3ccc(C)cc3)cc2)cc1`, which inhibition is on record?
Its inhibition is “inactive”.

With `Cc1ccc(/C=C/C(=O)c2ccc(NC(=O)Nc3ccc(C)cc3)cc2)cc1` as the molecule, how does the inhibition read?
Its inhibition is “inactive”.

With `COc1ccc(/C=C/C(=O)c2ccc(NC(=O)Nc3ccc(C)cc3)cc2)cc1` as the molecule, how does the inhibition read?
Its inhibition is “inactive”.

Which inhibition does the source give for `COc1ccc(/C=C/C(=O)c2ccc(NC(=O)Nc3ccccc3)cc2)cc1` here?
Its inhibition is “inactive”.

With `Cc1ccc(NC(=O)Nc2ccc(C(=O)/C=C/c3ccc(Cl)cc3)cc2)cc1` as the molecule, how does the inhibition read?
Its inhibition is “inactive”.

Which inhibition does the source give for `Cc1ccc(NC(=S)Nc2ccc(C(=O)/C=C/c3ccc(Cl)cc3)cc2)cc1` here?
Its inhibition is “inactive”.

For `COc1ccc(/C=C/C(=O)c2ccc(NC(=S)Nc3ccccc3)cc2)cc1`, which inhibition is on record?
Its inhibition is “inactive”.

With `Cc1ccc(/C=C/C(=O)c2ccc(NC(=O)Nc3ccccc3)cc2)cc1` as the molecule, how does the inhibition read?
Its inhibition is “inactive”.

Tested on: Musa acuminata
Assay: Activation of diphenolase activity of banana tyrosinase using catechol as substrate at 50 uM by spectrophotometry
In short: as §1

Which Activity does the source give for `O=C(/C=C/c1ccc(Cl)cc1)c1ccc(NC(=S)Nc2ccccc2)cc1` here?
The Activity was “Active”.

With `O=C(Nc1ccccc1)Nc1ccc(C(=O)/C=C/c2ccc(Cl)cc2)cc1` as the molecule, how does the Activity read?
The Activity was “Active”.

Which Activity does the source give for `O=C(Nc1ccccc1)Nc1ccc(C(=O)/C=C/c2ccc(Br)cc2)cc1` here?
The Activity was “Active”.

With `Cc1ccc(NC(=O)Nc2ccc(C(=O)/C=C/c3ccc(Br)cc3)cc2)cc1` as the molecule, how does the Activity read?
The Activity was “Active”.

Which Activity does the source give for `COc1ccc(/C=C/C(=O)c2ccc(NC(=S)Nc3ccc(C)cc3)cc2)cc1` here?
The Activity was “Active”.

With `Cc1ccc(/C=C/C(=O)c2ccc(NC(=O)Nc3ccc(C)cc3)cc2)cc1` as the molecule, how does the Activity read?
Its Activity is “Active”.

With `COc1ccc(/C=C/C(=O)c2ccc(NC(=O)Nc3ccc(C)cc3)cc2)cc1` as the molecule, how does the Activity read?
The Activity was “Active”.

With `COc1ccc(/C=C/C(=O)c2ccc(NC(=O)Nc3ccccc3)cc2)cc1` as the molecule, how does the Activity read?
Its Activity is “Active”.

With `Cc1ccc(NC(=O)Nc2ccc(C(=O)/C=C/c3ccc(Cl)cc3)cc2)cc1` as the molecule, how does the Activity read?
The Activity was “Active”.

For `Cc1ccc(NC(=S)Nc2ccc(C(=O)/C=C/c3ccc(Cl)cc3)cc2)cc1`, which Activity is on record?
The Activity was “Active”.

For `COc1ccc(/C=C/C(=O)c2ccc(NC(=S)Nc3ccccc3)cc2)cc1`, which Activity is on record?
The Activity was “Active”.

With `Cc1ccc(/C=C/C(=O)c2ccc(NC(=O)Nc3ccccc3)cc2)cc1` as the molecule, how does the Activity read?
Its Activity is “Active”.

Biological target: not listed separately
Assay: Competitive inhibition of diphenolase activity of banana tyrosinase using catechol as substrate by Lineweaver-Burk double reciprocal plot analysis
Set-up: species or system Musa acuminata
In short: as §1

For `O=C(Nc1ccccc1)Nc1ccc(/C=C/C(=O)c2ccccc2)cc1`, which Ki is on record?
Its Ki is 37 nM.

Which Ki does the source give for `O=C(Nc1ccc(F)cc1)Nc1ccc(/C=C/C(=O)c2ccc(Cl)cc2)cc1` here?
The Ki was 117 nM.

For `O=C(Nc1ccc(F)cc1)Nc1ccc(/C=C/C(=O)c2ccccc2)cc1`, which Ki is on record?
Its Ki is 125 nM.

Which Ki does the source give for `COc1ccc(C(=O)/C=C/c2ccc(NC(=O)Nc3ccc(C)cc3)cc2)cc1` here?
The Ki was 22 nM.

Which Ki does the source give for `Cc1ccc(NC(=O)Nc2ccc(/C=C/C(=O)c3ccccc3)cc2)cc1` here?
The Ki was 57 nM.

For `COc1cccc(NC(=O)Nc2ccc(/C=C/C(=O)c3ccc(Cl)cc3)cc2)c1`, which Ki is on record?
Its Ki is 59 nM.

Which Ki does the source give for `Cc1ccc(NC(=O)Nc2ccc(/C=C/C(=O)c3ccc(Cl)cc3)cc2)cc1` here?
The Ki was 129 nM.

For `Cc1ccc(NC(=O)Nc2ccc(/C=C/C(=O)c3ccc(C)cc3)cc2)cc1`, which Ki is on record?
The Ki was 67 nM.

Which Ki does the source give for `Cc1ccc(C(=O)/C=C/c2ccc(NC(=O)Nc3ccc(F)cc3)cc2)cc1` here?
Its Ki is 59 nM.

For `COc1cccc(NC(=O)Nc2ccc(/C=C/C(=O)c3ccccc3)cc2)c1`, which Ki is on record?
Its Ki is 240 nM.

From ChEMBL document CHEMBL1921736, “Evaluation of new chalcone derivatives as polyphenol oxidase inhibitors” (Bioorg Med Chem Lett, 2011)
